Experimental data from ChEMBL document CHEMBL1144550, “Molecular probes of DNA bulges: functional assay and spectroscopic analysis” (Bioorg Med Chem, 2007).
Active and inactive are the calls of the source. No cut-off for these calls is given here.

Tests used:
[1] = Effect on DNA binding assessed as binding to HT3AGTT synthetic oligo sequence code by measuring fluorescence stimulation due to AT base pairs next to bulge in bulge binding assay; design: species or system Homo sapiens
Summary of the method: (§1)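 Dissociation constants for a panel of 17 synthetic bulged oligos, taken from changes in drug fluorescence in emission spectra (excitation 360 nm, emission 480 nm) at 5 °C. Binding appears either as quenching or as stimulation of drug fluorescence. Values are given with standard deviations.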

[2] = Effect on DNA binding assessed as binding to HT4AGTT synthetic oligo sequence code by measuring fluorescence stimulation due to AT base pairs next to bulge in bulge binding assay; design: species or system Homo sapiens; summary of the method: as §1
[3] = Effect on DNA binding assessed as binding to HT3AGT synthetic oligo sequence code by measuring fluorescence stimulation due to AT base pairs next to bulge in bulge binding assay; design: species or system Homo sapiens; summary of the method: as §1
[4] = Effect on DNA binding assessed as binding to HT3AGCTT synthetic oligo sequence code by measuring fluorescence stimulation due to AT base pairs next to bulge in bulge binding assay; design: species or system Homo sapiens; summary of the method: as §1
[5] = Effect on DNA binding assessed as binding to HT3AGTA synthetic oligo sequence code by measuring fluorescence stimulation due to AT base pairs next to bulge in bulge binding assay; design: species or system Homo sapiens; summary of the method: as §1
[6] = Effect on DNA binding assessed as binding to HT3TGTA synthetic oligo sequence code by measuring fluorescence stimulation due to AT base pairs next to bulge in bulge binding assay; design: species or system Homo sapiens; summary of the method: as §1
[7] = Effect on DNA binding assessed as binding to HT3GGTT synthetic oligo sequence code by measuring fluorescence quenching due to GC base pairs next to bulge in bulge binding assay; design: species or system Homo sapiens; summary of the method: as §1
[8] = Effect on DNA binding assessed as binding to HT3GGTC synthetic oligo sequence code by measuring fluorescence quenching due to GC base pairs next to bulge in bulge binding assay; design: species or system Homo sapiens; summary of the method: as §1
[9] = Effect on DNA binding assessed as binding to HT3CGTC synthetic oligo sequence code by measuring fluorescence quenching due to GC base pairs next to bulge in bulge binding assay; design: species or system Homo sapiens; summary of the method: as §1
[10] = Effect on DNA binding assessed as binding to HT3AT synthetic oligo sequence code by measuring fluorescence stimulation due to AT base pairs next to bulge in bulge binding assay; design: species or system Homo sapiens; summary of the method: as §1
[11] = Effect on DNA binding assessed as binding to HT3CGTA synthetic oligo sequence code by measuring fluorescence stimulation due to AT base pairs next to bulge in bulge binding assay; design: species or system Homo sapiens; summary of the method: as §1
[12] = Effect on DNA binding assessed as binding to HT3GATC synthetic oligo sequence code by measuring fluorescence quenching due to GC base pairs next to bulge in bulge binding assay; design: species or system Homo sapiens; summary of the method: as §1
[13] = Effect on DNA binding assessed as binding to HT3GTTG synthetic oligo sequence code by measuring fluorescence quenching due to GC base pairs next to bulge in bulge binding assay; design: species or system Homo sapiens; summary of the method: as §1
Homo sapiens [14] = species on record: Homo sapiens; experiment: Effect on slipped DNA synthesis assessed as enhanced synthesis at 40 uM relative to control
[15] = Effect on DNA binding assessed as binding to HT3GGTA synthetic oligo sequence code by measuring fluorescence stimulation due to AT base pairs next to bulge in bulge binding assay; design: species or system Homo sapiens; summary of the method: as §1
[16] = Effect on DNA binding assessed as binding to HT3AGTC synthetic oligo sequence code by measuring fluorescence stimulation due to AT base pairs next to bulge in bulge binding assay; design: species or system Homo sapiens; summary of the method: as §1
Homo sapiens [17] = species on record: Homo sapiens; experiment: Effect on DNA binding assessed as binding to DA12:DAc12 synthetic oligo sequence code by measuring fluorescence quenching due to GC base pairs next to bulge in bulge binding assay; summary of the method: as §1
[18] = Effect on DNA binding assessed as binding to DA12:BA14 synthetic oligo sequence code by measuring fluorescence stimulation due to AT base pairs next to bulge in bulge binding assay; design: species or system Homo sapiens; summary of the method: as §1
[19] = biological target: DNA polymerase I Klenow fragment (Escherichia coli) (UniProt P00582); experiment: Induction of slipped DNA synthesis assessed as incorporation of [32P]TMP at 40 uM
[20] = Effect on DNA binding assessed as binding to HT3GGTA synthetic oligo sequence code by measuring fluorescence quenching due to GC base pairs next to bulge in bulge binding assay; design: species or system Homo sapiens; summary of the method: as §1
[21] = Effect on DNA binding assessed as binding to HT3AGTC synthetic oligo sequence code by measuring fluorescence quenching due to GC base pairs next to bulge in bulge binding assay; design: species or system Homo sapiens; summary of the method: as §1

| Kd [1] | Kd [2] | Kd [3] | Kd [4] | Kd [5] | Kd [6] | Kd [7] | Kd [8] | Kd [9] | Kd [10] | Kd [11] | Kd [12] | Kd [13] | Activity (Homo sapiens [14]) | Activity (Homo sapiens [17]) | Kd [18] | Activity [19] | SMILES | further results |
| --- | --- | --- | --- | --- | --- | --- | --- | --- | --- | --- | --- | --- | --- | --- | --- | --- | --- | --- |
| 130 nM | 240 nM | 4100 nM | 1700 nM | 1400 nM | 550 nM | 110 nM | 160 nM | 170 nM | 13000 nM | 160 nM | 150 nM | 300 nM | 15.7 | inactive | 800 nM | 37000 cpm | CN[C@H]1[C@@H](O[C@@H]2c3cc4ccccc4cc3[C@@H]3[C@H]2CC[C@@]32C(=O)C=Cc3ccc(OC)cc32)O[C@H](C)[C@H](O)[C@@H]1O | Kd [15]: 1960 nM; Kd [16]: 260 nM |
| 80 nM | 110 nM | 8400 nM | 2100 nM | 220 nM | 1130 nM | 140 nM | 100 nM | 150 nM | 10000 nM | 110 nM | 240 nM | 160 nM | 31.8 | inactive | 600 nM | 75000 cpm | CN[C@H]1[C@@H](O[C@H]2c3cc4ccccc4cc3[C@H]3[C@@H]2CC[C@]32C(=O)C=Cc3ccc(OC)cc32)O[C@H](C)[C@H](O)[C@@H]1O | Kd [20]: 290 nM; Kd [21]: 290 nM |
